Laboratory results taken from the M2OR odorant receptor database.

What was measured:
Conditions in all cases: stereoisomer not certain
OR10H3 (Homo sapiens) = target: T1, OR10H3 (Homo sapiens) (UniProt O60404)
T1 sequence (whole entry): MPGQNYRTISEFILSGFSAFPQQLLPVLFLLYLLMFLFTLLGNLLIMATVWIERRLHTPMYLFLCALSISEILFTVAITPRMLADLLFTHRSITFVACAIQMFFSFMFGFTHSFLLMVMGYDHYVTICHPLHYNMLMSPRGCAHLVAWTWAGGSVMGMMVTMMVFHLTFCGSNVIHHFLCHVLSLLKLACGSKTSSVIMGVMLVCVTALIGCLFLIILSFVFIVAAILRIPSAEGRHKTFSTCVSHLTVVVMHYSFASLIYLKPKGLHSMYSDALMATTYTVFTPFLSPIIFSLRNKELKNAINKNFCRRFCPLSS
Summary of the method: (§1)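 Whether a receptor–molecule pair is responsive (active) rests on the original authors' judgment that its measured signal was statistically different from baseline. Pairs without that judgment are non-responsive (inactive). Sources used varied assay methods, commonly transient luciferase assays in mammalian cell lines.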

OR10H4 (Homo sapiens) = target: T2, OR10H4 (Homo sapiens) (UniProt Q8NGA5)
T2 sequence (whole entry): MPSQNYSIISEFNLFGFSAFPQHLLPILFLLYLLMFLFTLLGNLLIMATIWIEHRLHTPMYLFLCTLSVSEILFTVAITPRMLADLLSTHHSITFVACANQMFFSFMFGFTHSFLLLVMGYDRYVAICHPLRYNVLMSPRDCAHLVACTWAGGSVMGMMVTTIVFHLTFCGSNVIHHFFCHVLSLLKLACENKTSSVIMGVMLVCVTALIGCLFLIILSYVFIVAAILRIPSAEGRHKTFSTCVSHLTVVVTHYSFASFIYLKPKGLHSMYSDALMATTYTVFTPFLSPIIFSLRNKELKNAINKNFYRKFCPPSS
Summary of the method: as §1

OR10H5 (Homo sapiens) = target: T3, OR10H5 (Homo sapiens) (UniProt Q8NGA6)
T3 sequence (whole entry): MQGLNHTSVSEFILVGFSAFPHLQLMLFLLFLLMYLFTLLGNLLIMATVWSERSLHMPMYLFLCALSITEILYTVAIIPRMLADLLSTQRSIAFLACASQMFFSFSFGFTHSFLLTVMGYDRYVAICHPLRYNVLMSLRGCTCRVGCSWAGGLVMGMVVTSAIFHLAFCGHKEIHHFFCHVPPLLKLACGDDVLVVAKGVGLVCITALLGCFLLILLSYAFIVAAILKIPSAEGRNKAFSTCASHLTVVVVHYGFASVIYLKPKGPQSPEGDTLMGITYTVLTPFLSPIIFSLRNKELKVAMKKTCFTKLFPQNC
Summary of the method: as §1

OR10J1 (Homo sapiens) = target: T4, OR10J1 (Homo sapiens) (UniProt P30954)
T4 sequence (whole entry): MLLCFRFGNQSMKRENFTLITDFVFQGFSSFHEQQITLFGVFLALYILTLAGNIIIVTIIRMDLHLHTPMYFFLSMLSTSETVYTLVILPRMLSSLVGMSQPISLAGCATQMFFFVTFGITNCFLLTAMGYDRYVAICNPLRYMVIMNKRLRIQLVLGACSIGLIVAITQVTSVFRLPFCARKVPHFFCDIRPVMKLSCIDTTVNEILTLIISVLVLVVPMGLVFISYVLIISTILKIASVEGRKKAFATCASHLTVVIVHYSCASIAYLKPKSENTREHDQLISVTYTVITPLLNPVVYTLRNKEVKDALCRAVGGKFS
Summary of the method: as §1

OR10J3 (Homo sapiens) = target: T5, OR10J3 (Homo sapiens) (UniProt Q5JRS4)
T5 sequence (whole entry): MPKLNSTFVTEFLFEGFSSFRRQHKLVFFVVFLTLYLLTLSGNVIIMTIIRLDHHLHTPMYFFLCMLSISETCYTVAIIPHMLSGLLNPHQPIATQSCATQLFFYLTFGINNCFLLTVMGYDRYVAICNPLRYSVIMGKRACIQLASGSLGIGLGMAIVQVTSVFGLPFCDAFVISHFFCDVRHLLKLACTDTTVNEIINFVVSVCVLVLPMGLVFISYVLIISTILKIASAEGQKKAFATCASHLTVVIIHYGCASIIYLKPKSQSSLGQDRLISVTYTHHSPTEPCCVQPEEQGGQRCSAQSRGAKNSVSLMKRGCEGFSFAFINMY
Summary of the method: as §1

OR10J5 (Homo sapiens) = target: T6, OR10J5 (Homo sapiens) (UniProt Q8NHC4)
T6 sequence (whole entry): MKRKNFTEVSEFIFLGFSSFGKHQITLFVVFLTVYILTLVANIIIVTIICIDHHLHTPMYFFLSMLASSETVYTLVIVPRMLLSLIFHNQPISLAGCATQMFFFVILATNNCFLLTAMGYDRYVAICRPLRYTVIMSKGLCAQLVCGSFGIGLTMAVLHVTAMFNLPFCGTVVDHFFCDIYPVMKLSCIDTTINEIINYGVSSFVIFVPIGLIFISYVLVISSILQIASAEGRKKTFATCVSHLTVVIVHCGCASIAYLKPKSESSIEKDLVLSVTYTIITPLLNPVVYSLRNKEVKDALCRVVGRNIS
Summary of the method: as §1

OR10K1 (Homo sapiens) = target: T7, OR10K1 (Homo sapiens) (UniProt Q8NGX5)
T7 sequence (whole entry): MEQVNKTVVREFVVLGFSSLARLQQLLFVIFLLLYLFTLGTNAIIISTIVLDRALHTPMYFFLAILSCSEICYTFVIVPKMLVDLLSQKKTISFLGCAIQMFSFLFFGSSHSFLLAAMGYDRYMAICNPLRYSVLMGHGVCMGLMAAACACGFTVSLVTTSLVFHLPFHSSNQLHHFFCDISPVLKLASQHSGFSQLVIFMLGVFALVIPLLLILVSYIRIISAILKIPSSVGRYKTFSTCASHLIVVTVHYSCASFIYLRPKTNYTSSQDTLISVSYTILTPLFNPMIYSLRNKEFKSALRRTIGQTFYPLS
Summary of the method: as §1

OR10K2 (Homo sapiens) = target: T8, OR10K2 (Homo sapiens) (UniProt Q6IF99)
T8 sequence (whole entry): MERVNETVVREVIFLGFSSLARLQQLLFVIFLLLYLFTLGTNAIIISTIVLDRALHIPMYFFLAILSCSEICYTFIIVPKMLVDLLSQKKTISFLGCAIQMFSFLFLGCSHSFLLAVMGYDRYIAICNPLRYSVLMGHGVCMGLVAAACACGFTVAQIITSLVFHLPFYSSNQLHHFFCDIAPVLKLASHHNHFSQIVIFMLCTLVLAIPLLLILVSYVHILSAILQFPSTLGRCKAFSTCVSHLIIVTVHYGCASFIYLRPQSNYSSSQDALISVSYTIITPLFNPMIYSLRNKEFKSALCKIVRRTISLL
Summary of the method: as §1

OR10P1 (Homo sapiens) = target: T9, OR10P1 (Homo sapiens) (UniProt Q8NGE3)
T9 sequence (whole entry): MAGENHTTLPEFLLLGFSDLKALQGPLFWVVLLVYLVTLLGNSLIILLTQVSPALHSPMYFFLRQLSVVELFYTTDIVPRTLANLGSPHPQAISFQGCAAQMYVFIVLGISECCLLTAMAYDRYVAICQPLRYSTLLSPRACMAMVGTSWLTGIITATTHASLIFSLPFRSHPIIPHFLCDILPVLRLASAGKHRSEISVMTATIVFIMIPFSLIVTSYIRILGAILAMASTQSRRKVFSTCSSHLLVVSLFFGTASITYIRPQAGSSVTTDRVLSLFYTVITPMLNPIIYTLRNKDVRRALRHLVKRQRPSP
Summary of the method: as §1

OR10Q1 (Homo sapiens) = target: T10, OR10Q1 (Homo sapiens) (UniProt Q8NGQ4)
T10 sequence (whole entry): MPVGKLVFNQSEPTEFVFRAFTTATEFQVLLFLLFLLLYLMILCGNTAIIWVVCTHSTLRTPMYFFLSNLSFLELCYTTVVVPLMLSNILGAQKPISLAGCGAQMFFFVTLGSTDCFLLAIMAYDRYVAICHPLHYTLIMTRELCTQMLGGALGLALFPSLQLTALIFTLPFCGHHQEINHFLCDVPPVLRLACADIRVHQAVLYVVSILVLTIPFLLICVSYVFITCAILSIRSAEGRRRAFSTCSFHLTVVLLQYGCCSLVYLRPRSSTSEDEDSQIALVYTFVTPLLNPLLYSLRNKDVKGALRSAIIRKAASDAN
Summary of the method: as §1

Measured: odorant receptor agonist call

CCCCC(S)C(C)CO (stereo not given)
inactive: OR10H3 (Homo sapiens) | OR10H4 (Homo sapiens) | OR10H5 (Homo sapiens) | OR10J1 (Homo sapiens) | OR10J3 (Homo sapiens) | OR10K1 (Homo sapiens) | OR10K2 (Homo sapiens) | OR10P1 (Homo sapiens) | OR10Q1 (Homo sapiens)
active: OR10J5 (Homo sapiens)
